Data reported in ChEMBL document CHEMBL4725490, “Decreasing HepG2 Cytotoxicity by Lowering the Lipophilicity of Benzo[d]oxazolephosphinate Ester Utrophin Modulators” (ACS Med Chem Lett, 2020).
Values after ≈ are worked out from the molar mass of the structure shown. Active and inactive are the calls of the source. The rule behind the calls is not given here.

What was measured:
[1] = Inhibition of firefly luciferase activity using ATP as substrate preincubated followed by substrate addition and measured after 15 mins by firefly luciferase reporter gene assay; set-up: species or system Photinus pyralis
In short: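 Biochemical counter-screen measuring direct inhibition of recombinant firefly luciferase enzyme activity, used to flag interference in the H2K reporter assay.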

[2] = Lipophilicity, log D of the compound at pH 7.4; conditions: buffer
[3] = Kinetic aqueous solubility of the compound
[4] = Protein binding in mouse plasma
[5] = Apparent permeability across apical to basolateral side in human Caco2 cells; conditions: Caco-2
[6] = Apparent permeability across basolateral to apical side in human Caco2 cells; conditions: Caco-2
[7] = Half life in mouse hepatocyte; conditions: hepatocytes
[8] = system: HepG2; experiment: Cytotoxicity against human HepG2 cells assessed as reduction in cell viability incubated for 40 hrs by cell titer glo assay; assay type: ADME, cell-based; conditions: HepG2, 40 h
[9] = species: Mus musculus; experiment: Modulation activity of utrophin in dystrophic mouse muscle cells assessed increase in utrophin protein level by western blot analysis relative to control; conditions: filed as modulator
In short: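 LUmdx dystrophic mouse muscle cells were treated with compound, and utrophin protein was quantified by Western blot. Values are fold increase in utrophin level.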

[10] = Intrinsic clearance in mouse hepatocyte; conditions: hepatocytes

CCP(=O)(OC)c1ccc2oc(-c3cccc(OC)c3)nc2c1 (stereo not given)
IC50 ([1]; read-out: IC50): 0.088 µM | logD [2]: 3.19 | solubility kinetic [3]: > 250 µM | fraction unbound [4]: 0.04 | Papp A→B [5]: 15.7 ×10⁻⁶ cm/s | Papp B→A [6]: 12.6 ×10⁻⁶ cm/s | half-life [7]: < 3 min

CCP(=O)(OC)c1ccc2nc(-c3cncc(C(F)F)c3)oc2c1 (stereo not given)
IC50 [1]: Not Active | logD [2]: 2.08 | solubility kinetic [3]: 487 µM (≈ 172 µg/mL) | fraction unbound [4]: 0.23 | half-life [7]: > 240 min

CCP(=O)(OC)c1ccc2oc(-c3ccccc3OC(F)F)nc2c1 (stereo not given)
IC50 [1]: Not Active | logD [2]: 2.45 | solubility kinetic [3]: 366 µM (≈ 134 µg/mL) | fraction unbound [4]: 0.03 | Papp A→B [5]: 18.8 ×10⁻⁶ cm/s | Papp B→A [6]: 15.7 ×10⁻⁶ cm/s | half-life [7]: < 3 min

CCP(=O)(OC)c1ccc2oc(-c3ccc(F)cc3)nc2c1 (stereo not given)
IC50 ([1]; read-out: IC50): 0.115 µM | logD [2]: 2.8 | solubility kinetic [3]: 378 µM (≈ 121 µg/mL) | PPB [4]: 95% | Papp A→B [5]: 18 ×10⁻⁶ cm/s | Papp B→A [6]: 15.7 ×10⁻⁶ cm/s | IC50 [8]: 200 µM

CCP(=O)(OC)c1ccc2nc(-c3ccc(C(F)F)cc3)oc2c1 (stereo not given)
IC50 [1]: Not Active | logD [2]: 2.98 | solubility kinetic [3]: 556 µM (≈ 195 µg/mL) | fraction unbound [4]: 0.04 | Activity [9]: Active

CCP(=O)(OC)c1ccc2oc(-c3cncc(C(F)F)c3)nc2c1 (stereo not given)
IC50 [1]: Not Active | logD [2]: 1.86 | solubility kinetic [3]: 440 µM (≈ 155 µg/mL) | fraction unbound [4]: 0.26 | half-life [7]: > 240 min

CCP(=O)(OC)c1ccc2oc(-c3ccnc(OC(F)F)c3)nc2c1 (stereo not given)
IC50 ([1]; read-out: IC50): > 30 µM | logD [2]: 2.2 | solubility kinetic [3]: 733 µM (≈ 270 µg/mL) | fraction unbound [4]: 0.14 | Papp A→B [5]: 22.3 ×10⁻⁶ cm/s | Papp B→A [6]: 20.6 ×10⁻⁶ cm/s | half-life [7]: > 240 min | Activity [9]: Active | IC50 [8]: 200 µM

CCP(=O)(OC)c1ccc2nc(-c3ccccc3C(F)F)oc2c1 (stereo not given)
IC50 [1]: Not Active | logD [2]: 3.33 | solubility kinetic [3]: 446 µM (≈ 157 µg/mL) | fraction unbound [4]: 0.03 | CLH [10]: > 250 µL/min/10^6 cells | half-life [7]: < 3 min

CCP(=O)(OC)c1ccc2oc(-c3cccnc3C(F)(F)F)nc2c1 (stereo not given)
IC50 [1]: Not Active | logD [2]: 2.2 | solubility kinetic [3]: 854 µM (≈ 316 µg/mL) | fraction unbound [4]: 0.11 | half-life [7]: 4 min

CCP(=O)(OC)c1ccc2nc(-c3ccc(F)cc3C(F)F)oc2c1 (stereo not given)
IC50 [1]: Not Active | logD [2]: 3.59 | solubility kinetic [3]: 469 µM (≈ 173 µg/mL) | fraction unbound [4]: 0.03 | Papp A→B [5]: 12.3 ×10⁻⁶ cm/s | Papp B→A [6]: 11.5 ×10⁻⁶ cm/s | half-life [7]: 38 min

CCP(=O)(OC)c1ccc2oc(-c3cccc(C(F)(F)F)c3)nc2c1 (stereo not given)
IC50 ([1]; read-out: IC50): 12.1 µM

CCP(=O)(OC)c1ccc2oc(-c3ccc(F)cc3C(F)F)nc2c1 (stereo not given)
IC50 [1]: Not Active | logD [2]: 3.4 | solubility kinetic [3]: 518 µM (≈ 191 µg/mL) | fraction unbound [4]: 0.03 | half-life [7]: 13 min

CCP(=O)(OC)c1ccc2nc(-c3ccnc(OC(F)F)c3)oc2c1 (stereo not given)
IC50 ([1]; read-out: IC50): > 30 µM | logD [2]: 2.6 | solubility kinetic [3]: 834 µM (≈ 307 µg/mL) | fraction unbound [4]: 0.07 | Papp A→B [5]: 21.8 ×10⁻⁶ cm/s | Papp B→A [6]: 16.9 ×10⁻⁶ cm/s | half-life [7]: > 240 min

CCP(=O)(OC)c1ccc2oc(-c3cncc(C(F)(F)F)c3)nc2c1 (stereo not given)
IC50 [1]: Not Active | logD [2]: 2.44 | solubility kinetic [3]: 477 µM (≈ 177 µg/mL) | fraction unbound [4]: 0.25 | half-life [7]: > 240 min | Activity [9]: Active

CCP(=O)(OC)c1ccc2oc(-c3ccnc(C(F)(F)F)c3)nc2c1 (stereo not given)
IC50 [1]: Not Active | Papp A→B [5]: 12.3 ×10⁻⁶ cm/s | Papp B→A [6]: 11 ×10⁻⁶ cm/s | half-life [7]: > 240 min | IC50 [8]: 200 µM

CCP(=O)(OC)c1ccc2oc(-c3ccc(OC)cc3)nc2c1 (stereo not given)
IC50 ([1]; read-out: IC50): 0.19 µM | solubility kinetic [3]: 265 µM (≈ 87.8 µg/mL) | Papp A→B [5]: 13.3 ×10⁻⁶ cm/s | Papp B→A [6]: 10.7 ×10⁻⁶ cm/s | IC50 [8]: 200 µM

CCP(=O)(OC)c1ccc2oc(-c3ccc(C(F)F)cc3)nc2c1 (stereo not given)
IC50 [1]: Not Active | logD [2]: 3.06 | solubility kinetic [3]: 530 µM (≈ 186 µg/mL) | fraction unbound [4]: 0.02

CCP(=O)(OC)c1ccc2oc(-c3cccc(OC(F)F)c3)nc2c1 (stereo not given)
IC50 ([1]; read-out: IC50): > 30 µM | Papp A→B [5]: 13.3 ×10⁻⁶ cm/s | Papp B→A [6]: 9.37 ×10⁻⁶ cm/s | half-life [7]: 13 min

CCP(=O)(OC)c1ccc2oc(-c3cccc(C(F)F)c3)nc2c1 (stereo not given)
IC50 ([1]; read-out: IC50): 2.48 µM | logD [2]: 3.09 | solubility kinetic [3]: > 250 µM | fraction unbound [4]: 0.06 | Papp A→B [5]: 14.2 ×10⁻⁶ cm/s | Papp B→A [6]: 10.1 ×10⁻⁶ cm/s | half-life [7]: 20 min

CCP(=O)(OC)c1ccc2nc(-c3cccnc3C(F)(F)F)oc2c1 (stereo not given)
IC50 [1]: Not Active | logD [2]: 1.98 | solubility kinetic [3]: 699 µM (≈ 259 µg/mL) | fraction unbound [4]: 0.24 | half-life [7]: 5 min

CCP(=O)(OC)c1ccc2nc(-c3cccc(OC(F)F)c3)oc2c1 (stereo not given)
IC50 [1]: Not Active | logD [2]: 3.2 | solubility kinetic [3]: 8.4 µM (≈ 3.09 µg/mL) | fraction unbound [4]: 0.04 | Papp A→B [5]: 18.1 ×10⁻⁶ cm/s | Papp B→A [6]: 15.9 ×10⁻⁶ cm/s | half-life [7]: 37 min

CCP(=O)(OC)c1ccc2oc(-c3ccccc3C(F)F)nc2c1 (stereo not given)
IC50 ([1]; read-out: IC50): 5.73 µM | logD [2]: 2.8 | solubility kinetic [3]: > 250 µM | fraction unbound [4]: 0.03 | Papp A→B [5]: 16.2 ×10⁻⁶ cm/s | Papp B→A [6]: 11.2 ×10⁻⁶ cm/s | half-life [7]: < 3 min

CCP(=O)(OC)c1ccc2oc(-c3ccc4c(c3)OC(F)(F)O4)nc2c1 (stereo not given)
IC50 ([1]; read-out: IC50): 23.6 µM | logD [2]: 2.4 | solubility kinetic [3]: 576 µM (≈ 220 µg/mL) | fraction unbound [4]: 0.02 | Papp A→B [5]: 12.7 ×10⁻⁶ cm/s | Papp B→A [6]: 11.7 ×10⁻⁶ cm/s | half-life [7]: 154 min

CCP(=O)(OC)c1ccc2nc(-c3ccc4c(c3)OC(F)(F)O4)oc2c1 (stereo not given)
IC50 ([1]; read-out: IC50): > 30 µM | solubility kinetic [3]: 574 µM (≈ 219 µg/mL) | fraction unbound [4]: 0.02 | Papp A→B [5]: 17.2 ×10⁻⁶ cm/s | Papp B→A [6]: 16.2 ×10⁻⁶ cm/s | half-life [7]: 154 min | IC50 [8]: 68.9 µM

CCP(=O)(OC)c1ccc2nc(-c3cncc(C(F)(F)F)c3)oc2c1 (stereo not given)
IC50 [1]: Not Active | logD [2]: 2.41 | solubility kinetic [3]: 603 µM (≈ 223 µg/mL) | fraction unbound [4]: 0.2 | half-life [7]: > 240 min
